SMILES strings stand for the structures.

One experiment deals with Human alphaherpesvirus 1. The experiment in a line: Antiviral activity against herpes simplex virus type 1(HSV-1) ELISA method. The experiment is classed as functional, organism-based.
In experiment [1] the test system is Human betaherpesvirus 5. The experiment in a line: In vitro antiviral activity against human cytomegalovirus by plaque method. It counts as functional, organism-based. Put shortly:
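HCMV plaque reduction assay; result given as IC50 (concentration reducing plaque number by 50%). Averages from two or four experiments, some from a single experiment; highest concentration tested 100.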

Another experiment deals with HFF. As to the kind of experiment: Visual cytotoxicity scored on HFF cells at the time of HCMV plaque enumeration. It counts as functional, cell-based, Homo sapiens. An outline of the steps:
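Stationary HFF cells not affected by the plaque-assay virus examined microscopically for cytotoxicity, scored at the time HCMV plaques were counted. Top concentration tested 100; averages of two or four experiments, some single.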

A further experiment relates to L1210. The experiment in a line: Inhibition of L1210 murine leukemic cells proliferation in vitro. The experiment is classed as functional, cell-based, Mus musculus. An outline of the steps:
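L1210 murine leukemia cells grown with compound; cell counts taken at 0, 48 and 96 h. Where growth rate in treated cultures fell during the run, the 48–96 h rate was used.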

In the next experiment the test system is KB. The experiment in a line: In vitro inhibition of KB cell proliferation. It counts as functional, cell-based, Homo sapiens. Put shortly: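 KB cells grown over two population doublings of untreated controls with compound; proliferation quantified by crystal violet staining and spectrophotometric reading of dye eluted from stained cells. Values are IC50s averaged from two or four experiments, some from a single experiment.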

Experiment [2] deals with Human betaherpesvirus 5. The experiment in a line: In vitro antiviral activity against human cytomegalovirus by yield reduction assay. The experiment is classed as functional. An outline of the steps: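 HCMV yield reduction assay; result given as IC90. Averages from two or four experiments, some single; highest concentration tested 100.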

By IC50 is commonly meant the midpoint of a concentration-inhibition curve. A high value points to lower potency. A word on the IC90: it is the concentration at which the effect reaches the 90% level. As for `NC(=S)c1cn(C2OC(CO)CC2O)c2ncnc(N)c12` (stereo not given), the IC50 stood at 58 µM in the experiment on Human alphaherpesvirus 1 (Human alphaherpesvirus 1); 0.5 µM in the experiment with Human betaherpesvirus 5 [1] (Human betaherpesvirus 5); 2.1 µM in the experiment on HFF (Homo sapiens, HFF); 0.6 µM with L1210 (Mus musculus, L1210); 3 µM in the experiment with KB (Homo sapiens, KB). The compound further registered an IC90 in the experiment on Human betaherpesvirus 5 [2] (Human betaherpesvirus 5) of 3 µM.

Turning to `N#Cc1cn([C@H]2C[C@H](O)[C@@H](CO)O2)c2ncnc(N)c12`, the IC50 turned out to be 4.5 µM with Human alphaherpesvirus 1 (Human alphaherpesvirus 1); 35 µM in the experiment on Human betaherpesvirus 5 [1] (Human betaherpesvirus 5); 66 µM with HFF (Homo sapiens, HFF); 80 µM in the experiment with L1210 (Mus musculus, L1210); 25 µM in the experiment with KB (Homo sapiens, KB). The same compound returned a concentration for an effect of 90% (IC90) in the experiment on Human betaherpesvirus 5 [2] (Human betaherpesvirus 5) of 13 µM.

For the compound `NC(=S)c1cn(C2C=CC(CO)O2)c2ncnc(N)c12` (stereo not given), the IC50 came to 14 µM in the experiment with Human alphaherpesvirus 1 (Human alphaherpesvirus 1); 2.7 µM in the experiment with Human betaherpesvirus 5 [1] (Human betaherpesvirus 5); 18 µM in the experiment with HFF (Homo sapiens, HFF); 3 µM with L1210 (Mus musculus, L1210); 5 µM in the experiment on KB (Homo sapiens, KB). The IC90 in the experiment on Human betaherpesvirus 5 [2] (Human betaherpesvirus 5) came out at 5 µM.

As for `N=C(S)c1cn([C@@H]2O[C@H](CO)[C@@H](O)[C@@H]2N)c2ncnc(N)c12`, the IC50 turned out to be 28 µM in the experiment with Human alphaherpesvirus 1 (Human alphaherpesvirus 1); 1.6 µM in the experiment with Human betaherpesvirus 5 [1] (Human betaherpesvirus 5); 73 µM in the experiment on HFF (Homo sapiens, HFF); 2 µM in the experiment with L1210 (Mus musculus, L1210); 2.5 µM in the experiment on KB (Homo sapiens, KB). Further, the 90% effect level in the experiment with Human betaherpesvirus 5 [2] (Human betaherpesvirus 5) (IC90) was put at 41 µM.

As for `Nc1nc2c(ncn2COC(CO)CO)c(=O)[nH]1` [GANCICLOVIR], the IC50 with HFF (Homo sapiens, HFF) was above 100 µM; with KB (Homo sapiens, KB), above 100 µM. The compound further displayed an IC90 with Human betaherpesvirus 5 [2] (Human betaherpesvirus 5) of 1.8 µM.

`NC(=S)c1cn([C@H]2C[C@H](O)[C@@H](CO)O2)c2ncnc(N)c12`: the IC50 in the experiment on Human alphaherpesvirus 1 (Human alphaherpesvirus 1) was 8.2 µM; with Human betaherpesvirus 5 [1] (Human betaherpesvirus 5), 5.7 µM; in the experiment on HFF (Homo sapiens, HFF), 41 µM; in the experiment on L1210 (Mus musculus, L1210) it was 3.9 µM; with KB (Homo sapiens, KB), 7 µM. Moreover, the 90% effect level in the experiment with Human betaherpesvirus 5 [2] (Human betaherpesvirus 5) (IC90) was put at 15 µM.

Take `NC(=S)c1cn([C@@H]2O[C@H](CO)[C@@H](O)[C@@H]2O)c2ncnc(N)c12`: the IC50 with Human alphaherpesvirus 1 (Human alphaherpesvirus 1) amounted to 4.7 µM; in the experiment on Human betaherpesvirus 5 [1] (Human betaherpesvirus 5), 0.9 µM; in the experiment with HFF (Homo sapiens, HFF), 29 µM; in the experiment on L1210 (Mus musculus, L1210), 5 µM; in the experiment on KB (Homo sapiens, KB), 2 µM. The IC90 in the experiment with Human betaherpesvirus 5 [2] (Human betaherpesvirus 5) stood at 1.9 µM.

As to `N#Cc1cn([C@@H]2O[C@H](CO)[C@@H](O)[C@@H]2N)c2ncnc(N)c12`, the IC50 in the experiment with Human alphaherpesvirus 1 (Human alphaherpesvirus 1) is 320 µM; in the experiment with HFF (Homo sapiens, HFF), above 100 µM; in the experiment on L1210 (Mus musculus, L1210) it was 100 µM. It took 110 µM to reach the 90% level with Human betaherpesvirus 5 [2] (Human betaherpesvirus 5) (IC90).

In the case of `NC(=S)c1cn([C@@H]2O[C@H](CO)[C@@H](O)[C@H]2O)c2ncnc(N)c12`, the IC50 in the experiment with Human betaherpesvirus 5 [1] (Human betaherpesvirus 5) was found to be 0.4 µM; in the experiment with HFF (Homo sapiens, HFF) it was 0.32 µM; with L1210 (Mus musculus, L1210), 0.03 µM; in the experiment on KB (Homo sapiens, KB), 0.03 µM. The 90% effect level with Human betaherpesvirus 5 [2] (Human betaherpesvirus 5) (IC90) was put at 0.1 µM.

`N#Cc1cn([C@@H]2O[C@H](CO)[C@@H](O)[C@H]2O)c2ncnc(N)c12` (stereo in doubt; 2) [TOYOCAMYCIN]: the IC50 in the experiment on Human alphaherpesvirus 1 turned out to be 0.4 µM; in the experiment on Human betaherpesvirus 5 [1] it was 0.3 µM; in the experiment on HFF (hff), 0.3 µM; with L1210 (l1210), 0.1 µM; in the experiment on KB (kb), 0.1 µM. Besides, the 90% effect level in the experiment on Human betaherpesvirus 5 [2] (IC90) was put at 0.3 µM.

In the case of `N#Cc1cn(C2CCC(CO)O2)c2ncnc(N)c12` (stereo not given), the IC50 with Human alphaherpesvirus 1 (Human alphaherpesvirus 1) is 21 µM; in the experiment on Human betaherpesvirus 5 [1] (Human betaherpesvirus 5) it was 19 µM; in the experiment on HFF (Homo sapiens, HFF), above 100 µM; in the experiment on KB (Homo sapiens, KB) it was 88 µM. The compound further had an IC90 in the experiment with Human betaherpesvirus 5 [2] (Human betaherpesvirus 5) of 90 µM.

Regarding `NC(=S)c1cn([C@@H]2O[C@H](CO)[C@H](O)[C@H]2O)c2ncnc(N)c12`, the IC50 with Human alphaherpesvirus 1 (Human alphaherpesvirus 1) came out at 1.9 µM; in the experiment with Human betaherpesvirus 5 [1] (Human betaherpesvirus 5), 0.6 µM; in the experiment on HFF (Homo sapiens, HFF), 0.6 µM; with L1210 (Mus musculus, L1210) it was 0.5 µM; in the experiment on KB (Homo sapiens, KB), 1 µM. In the experiment on Human betaherpesvirus 5 [2] (Human betaherpesvirus 5), this compound had an IC90 of 0.4 µM.

For `N#Cc1cn(C2OC(CO)CC2O)c2ncnc(N)c12` (stereo not given), the IC50 with Human alphaherpesvirus 1 (Human alphaherpesvirus 1) is 2.6 µM; with Human betaherpesvirus 5 [1] (Human betaherpesvirus 5) it was 0.4 µM; in the experiment on HFF (Homo sapiens, HFF) it was 3 µM; with L1210 (Mus musculus, L1210), 0.1 µM; in the experiment on KB (Homo sapiens, KB), 4 µM. This compound returned an IC90 in the experiment with Human betaherpesvirus 5 [2] (Human betaherpesvirus 5) of 1.4 µM.

On to `NC(=S)c1cn(C2CCC(CO)O2)c2ncnc(N)c12` (stereo not given), for which the IC50 was found to be 6 µM with Human alphaherpesvirus 1 (Human alphaherpesvirus 1); 2.5 µM in the experiment on Human betaherpesvirus 5 [1] (Human betaherpesvirus 5); 29 µM in the experiment with HFF (Homo sapiens, HFF); 24 µM in the experiment with L1210 (Mus musculus, L1210); 11 µM in the experiment on KB (Homo sapiens, KB). Moreover, the IC90 in the experiment on Human betaherpesvirus 5 [2] (Human betaherpesvirus 5) was 12 µM.

As for `N#Cc1cn([C@@H]2O[C@H](CO)[C@@H](O)[C@H]2O)c2ncnc(N)c12` (stereo in doubt; A) [TOYOCAMYCIN], the IC50 was found to be 0.1 µM in the experiment on Human betaherpesvirus 5 [1] and 0.03 µM with HFF (hff).

Regarding `N#Cc1cn([C@@H]2O[C@H](CO)[C@@H](O)[C@H]2O)c2ncnc(N)c12` (stereo in doubt; 6) [TOYOCAMYCIN], half-maximal inhibition in the experiment on KB (kb) (IC50) was put at 17 µM. In the experiment with Human betaherpesvirus 5 [2], it took 14 µM to reach the 90% level (IC90).

Turning to `C[C@H]1OC(n2cc(C(=N)S)c3c(N)ncnc32)[C@H](O)[C@@H]1O` (stereo not given in full), the IC50 amounted to 3.1 µM in the experiment with Human betaherpesvirus 5 [1] (Human betaherpesvirus 5); 3.2 µM with HFF (Homo sapiens, HFF); 3 µM in the experiment on L1210 (Mus musculus, L1210); 0.5 µM with KB (Homo sapiens, KB).

For the compound `N#Cc1cn(C2C=CC(CO)O2)c2ncnc(N)c12` (stereo not given), the IC50 in the experiment with Human alphaherpesvirus 1 (Human alphaherpesvirus 1) is 41 µM; in the experiment on Human betaherpesvirus 5 [1] (Human betaherpesvirus 5), 5.1 µM; with HFF (Homo sapiens, HFF) it was above 100 µM; in the experiment with KB (Homo sapiens, KB) it was 176 µM. In the experiment with Human betaherpesvirus 5 [2] (Human betaherpesvirus 5), this compound came in with an IC90 above 100 µM.

The values above are taken from ChEMBL document CHEMBL1128465, “Synthesis and evaluation of certain thiosangivamycin analogs as potential inhibitors of cell proliferation and human cytomegalovirus” (J Med Chem, 1995).
